According to ChEMBL document CHEMBL4368901 (J Med Chem, 2019):
pIC50: −log10 of the molar value. Calls of active or inactive are those of the source. No cut-off for these calls is given here.

Legend:
[1] = molecular target: T1, Glutaminase kidney isoform, mitochondrial (Homo sapiens, UniProt O94925); experiment: Inhibition of human KGA preincubated for 15 to 30 mins followed by substrate addition and measured after 3 to 4 hrs by GDH-EZMTT reagent-based GDH coupled assay
T1 sequence (O94925 whole entry): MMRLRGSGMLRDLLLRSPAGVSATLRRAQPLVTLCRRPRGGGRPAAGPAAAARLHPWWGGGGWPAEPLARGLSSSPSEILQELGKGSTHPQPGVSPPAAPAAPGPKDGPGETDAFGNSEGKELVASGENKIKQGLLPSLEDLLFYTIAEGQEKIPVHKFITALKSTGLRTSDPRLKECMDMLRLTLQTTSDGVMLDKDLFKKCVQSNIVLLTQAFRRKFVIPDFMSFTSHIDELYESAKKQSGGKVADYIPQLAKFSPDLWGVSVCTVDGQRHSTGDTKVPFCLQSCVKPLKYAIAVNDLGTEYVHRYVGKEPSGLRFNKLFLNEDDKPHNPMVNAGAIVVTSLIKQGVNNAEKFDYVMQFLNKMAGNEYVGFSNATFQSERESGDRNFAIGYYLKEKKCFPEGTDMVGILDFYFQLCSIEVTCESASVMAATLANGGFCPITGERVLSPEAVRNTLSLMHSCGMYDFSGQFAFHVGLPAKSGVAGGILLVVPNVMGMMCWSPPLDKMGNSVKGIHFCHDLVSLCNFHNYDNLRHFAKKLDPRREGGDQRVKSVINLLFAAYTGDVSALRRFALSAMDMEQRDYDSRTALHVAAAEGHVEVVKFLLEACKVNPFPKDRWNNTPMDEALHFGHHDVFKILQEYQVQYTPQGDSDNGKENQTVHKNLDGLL

[2] = test system: A549; experiment: Antiproliferative activity against human A549 cells after 5 days by EZMTT reagent-based assay; format: functional, cell-based; conditions: A549, 120 h
[3] = Inhibition of GDH (unknown origin) using NADP+ and glutamate as substrate preincubated for 0.5 hrs followed by substrate addition and measured after 1 hr by EZMTT reagent-based UV-Vis absorbance assay; parameters: species or system Homo sapiens
[4] = test system: A549; experiment: Induction of ROS generation in human A549 cells at 10 uM after 12 hrs by DCFH-DA staining-based fluorescence microscopic analysis; format: functional, cell-based
Summary of the method: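 A549 cells were seeded at 10000 per well and exposed to compound at 0, 3 or 10 µM for 12 h. ROSUP at 100 µg/ml served as the positive control, alongside untreated cells. ROS was then assessed.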

[5] = test system: A549; experiment: Antiproliferative activity against human A549 cells after 5 days by EZMTT reagent-based assay relative to control; format: functional
[6] = Drug uptake in human Caki1 cells after 24 hrs using gold nanoparticles by microspectrometric based Raman spectra assay; format: ADME, cell-based; conditions: caki-1, 24 h
Summary of the method: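 Compound was premixed 1:1 with nanogold particles, at up to 2 µM. Glutamine-dependent Caki-1 cells were treated for 3, 9, 16 and 24 h, then SERS spectra were collected. Signal at 1352 cm^-1 served as the compound marker for cellular concentration.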

[7] = Drug uptake in human Caki1 cells up to 2 uM after 24 hrs without gold nanoparticles by microspectrometric analysis based Raman spectra assay; format: ADME, cell-based; conditions: caki-1, 24 h
[8] = test system: H22; experiment: Antitumor activity against mouse H22 cells transplanted in ICR mouse assessed as induction of inflammatory cell infiltration at tumor region at 10 mg/kg, sc administered once daily for 10 consecutive days by hematoxylin and eosin staining-based assay; format: functional, organism-based
[9] = test system: HCT-116; experiment: Antiproliferative activity against human HCT116 cells after 5 days by EZMTT reagent-based assay relative to control; format: functional
[10] = test system: HCT-116; experiment: Antiproliferative activity against human HCT116 cells after 5 days by EZMTT reagent-based assay; format: functional, cell-based; conditions: HCT-116, 120 h
[11] = test system: H22; experiment: Antitumor activity against mouse H22 cells transplanted in ICR mouse assessed as induction of scattered deformed nuclei at tumor region at 10 mg/kg, sc administered once daily for 10 consecutive days by hematoxylin and eosin staining-based assay; format: functional, organism-based
[12] = test system: H22; experiment: Antitumor activity against mouse H22 cells transplanted in ICR mouse assessed as induction of tumor deterioration at 10 mg/kg, sc administered once daily for 10 consecutive days by hematoxylin and eosin staining-based assay; format: functional, organism-based
[13] = Retention time of compound in mouse liver microsomes at 50 uM by LC-MS/MS analysis; format: ADME, Microsome
[14] = Metabolic stability in ICR mouse blood after 2 hrs by HPLC analysis; format: ADME, tissue-based
Summary of the method: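 Compound was incubated in blood for 2 h and its remaining concentration was quantified by HPLC.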

[15] = test system: H22; experiment: Antitumor activity against mouse H22 cells transplanted in ICR mouse assessed as reduction in tumor weight at 10 mg/kg, sc administered once daily for 10 consecutive days relative to control; format: functional; parameters: scale not given: the % may be the effect or the level left
Summary of the method: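 H22 liver cancer model in young SPF ICR mice, n=10 per group. Compound given subcutaneously once daily at 10 mg/kg, 10 injections; the control group received N.S. End-point tumour size and weight, body weight and survival were recorded. Treated groups were compared with control by unpaired t test.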

[16] = test system: H22; experiment: Antiproliferative activity against mouse H22 cells after 5 days by EZMTT reagent-based assay; format: functional, cell-based; conditions: H22, 120 h
[17] = Drug level in tumor of mouse H22 cells transplanted ICR mouse at 10 mg/kg, sc administered once daily for 10 consecutive days by HPLC analysis; format: ADME, organism-based, Neoplasm; conditions: in vivo
Summary of the method: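 Compound accumulation was measured in end-point tumours from H22-bearing ICR mice after once-daily subcutaneous 10 mg/kg dosing, 10 injections. Tumour content was analysed by HPLC.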

[18] = test system: H22; experiment: Antiproliferative activity against mouse H22 cells after 5 days by EZMTT reagent-based assay relative to control; format: functional
[19] = Metabolic stability in mouse liver microsomes at 50 uM after 4 hrs in presence of NADPH by HPLC analysis; format: ADME, Microsome; conditions: read-out: Stability
Summary of the method: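 Compound was incubated with mouse liver microsomes for 4 h, with coumarin as the control. The remaining level was quantified by HPLC using UV absorbance at 254 nm.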

[20] = test system: CAKI-1; experiment: Antiproliferative activity against human Caki1 cells after 5 days by EZMTT reagent-based assay relative to control; format: functional
[21] = test system: CAKI-1; experiment: Antiproliferative activity against human Caki1 cells after 5 days by EZMTT reagent-based assay; format: functional, cell-based; conditions: CAKI-1, 120 h
[22] = test system: H22; experiment: Antitumor activity against mouse H22 cells transplanted in ICR mouse assessed as induction of fibrous hyperplasia at tumor region at 10 mg/kg, sc administered once daily for 10 consecutive days by hematoxylin and eosin staining-based assay; format: functional, organism-based
[23] = test system: H22; experiment: Antitumor activity against mouse H22 cells transplanted in ICR mouse assessed as induction of foam-like histiocytic reaction at tumor region at 10 mg/kg, sc administered once daily for 10 consecutive days by hematoxylin and eosin staining-based assay; format: functional, organism-based
[24] = Solubility of compound; format: physicochemical

Row | SMILES | pIC50 [1] | pIC50 [2] | pIC50 [3] | Imax [5] [%] | other results
1 | Cn1ccc(CC(=O)Nc2nnc(CCSCCc3nnc(N)s3)s2)c1 | 5.29 | < 4.89 | < 4.89 | – | –
2 | Cn1cc(CC(=O)Nc2nnc(CCSCCc3nnc(N)s3)s2)c2ccccc21 | 5.85 | < 4.89 | < 4.89 | – | –
3 | O=C(Cc1cccc(OC(F)(F)F)c1)Nc1ccc(CCCCc2nnc(NC(=O)Cn3cc(F)c(=O)[nH]c3=O)[se]2)nn1 | 7.70 | 6.34 | < 4.89 | 91 | Activity [4]: Active
4 | O=C(Cc1ccccc1)Nc1nnc(CCSCCc2nnc(NC(=O)Cc3ccccc3)[se]2)[se]1 | – | 6.64 | < 4.89 | 82 | –
5 | Cn1cc(CC(=O)Nc2nnc(CCSCCc3nnc(N)[se]3)[se]2)c2ccccc21 | 5.96 | < 4.89 | < 4.89 | – | Drug uptake [6]: Dose-dependent effect; Drug uptake [7]: Not Active
6 | COc1ccc(Nc2nnc(CCSCCc3nnc(Nc4ccc(OC)cc4)[se]3)[se]2)cc1 | < 4.89 | < 4.89 | < 4.89 | 0 | –
7 | c1ccc(CNc2nnc(CCSCCc3nnc(NCc4ccccc4)[se]3)[se]2)cc1 | < 4.89 | < 4.89 | < 4.89 | 0 | –
8 | c1ccc(CCNc2nnc(CCSCCc3nnc(NCCc4ccccc4)[se]3)[se]2)cc1 | < 4.89 | < 4.89 | < 4.89 | 0 | –
9 | Cn1ccc(CC(=O)Nc2nnc(CCSCCc3nnc(N)[se]3)[se]2)c1 | 5.68 | < 4.89 | < 4.89 | – | –
10 | COc1ccc2c(c1)c(CC(=O)Nc1nnc(CCCCc3ccc(NC(=O)Cc4cccc(OC(F)(F)F)c4)nn3)[se]1)cn2C | 8.00 | 8.00 | < 4.89 | 90 | Activity [8]: Active; Imax [9]: 92%; pIC50 [10]: 7.70; Activity [11]: Active; Activity [12]: Active; Retention_time [13]: 10.7 min; Stability [14]: Stable; Activity [15]: 40%; pIC50 [16]: 5.39; Drug uptake [17]: Active; Imax [18]: 70%; remaining at 4 h, 50 µM [19]: 30%; Imax [20]: 90%; pIC50 [21]: 7.70; Activity [22]: Active; Activity [23]: Active
11 | Nc1nnc(CCSCCc2nnc(NC(=O)Cc3ccccc3)s2)s1 | – | < 4.89 | < 4.89 | – | –
12 | Cn1cc(CC(=O)Nc2nnc(CCCCc3ccc(NC(=O)Cc4cccc(OC(F)(F)F)c4)nn3)[se]2)c2ccccc21 | – | 7.77 | < 4.89 | 80 | Imax [9]: 92%; pIC50 [10]: 8.05; pIC50 [16]: < 5.00; Imax [18]: 10%; Imax [20]: 90%; pIC50 [21]: 7.85
13 | O=c1ccc2ccccc2o1 [COUMARIN] | – | – | – | – | remaining at 4 h, 50 µM [19]: 14%
14 | O=c1c2ccccc2[se]n1CCCCCCn1[se]c2ccccc2c1=O | – | – | – | – | Imax [9]: 100%; pIC50 [10]: 5.66; pIC50 [16]: 6.08; Imax [18]: 100%; Imax [20]: 100%; pIC50 [21]: 5.89
15 | Cn1cc(CC(=O)Nc2nnc(CCSCCc3nnc(NC(=O)Cc4cn(C)c5ccccc45)s3)s2)c2ccccc21 | – | 5.54 | < 4.89 | 80 | Imax [9]: 93%; pIC50 [10]: 5.66; pIC50 [16]: < 5.00; Drug uptake [6]: Dose-dependent effect; Imax [18]: 42%; Drug uptake [7]: Not Active; Imax [20]: 85%; pIC50 [21]: 5.41
16 | Cn1ccc(CC(=O)Nc2nnc(CCSCCc3nnc(NC(=O)Cc4ccn(C)c4)s3)s2)c1 | – | 5.66 | < 4.89 | 80 | –
17 | O=C(Cc1ccccc1)Nc1nnc(CCCCc2nnc(NC(=O)Cc3ccccc3)s2)s1 | – | < 4.89 | < 4.89 | 0 | solubility [24]: Insoluble
18 | Nc1nnc(CCCCc2nnc(NC(=O)Cc3ccccc3)s2)s1 | < 4.89 | < 4.89 | < 4.89 | 0 | –
19 | Nc1nnc(CCSCCc2nnc(NC(=O)Cc3ccccc3)[se]2)[se]1 | 5.55 | < 4.89 | < 4.89 | – | –
20 | Cn1cc(CC(=O)Nc2nnc(CCSCCc3nnc(NC(=O)Cc4cn(C)c5ccccc45)[se]3)[se]2)c2ccccc21 | – | 6.96 | < 4.89 | 81 | Imax [9]: 94%; pIC50 [10]: 6.49; pIC50 [16]: 5.86; Drug uptake [6]: Dose-dependent effect; Imax [18]: 71%; Drug uptake [7]: Not Active; Imax [20]: 87%; pIC50 [21]: 6.40
21 | O=C(Cc1ccccc1)Nc1nnc(CCSCCc2nnc(NC(=O)Cc3ccccc3)s2)s1 | – | 6.38 | < 4.89 | 72 | Imax [9]: 69%; pIC50 [10]: 6.27; Imax [18]: 29%; Imax [20]: 73%; pIC50 [21]: 5.94
22 | Cn1ccc(CC(=O)Nc2nnc(CCSCCc3nnc(NC(=O)Cc4ccn(C)c4)[se]3)[se]2)c1 | – | 6.00 | < 4.89 | 82 | –
23 | O=C(Nc1nnc(CCSCCc2nnc(NC(=O)C34CC5CC(CC(C5)C3)C4)[se]2)[se]1)C12CC3CC(CC(C3)C1)C2 | 5.77 | < 4.89 | < 4.89 | 0 | –
24 | Nc1nnc(CCSCCc2nnc(NC(=O)CC34CC5CC(CC(C5)C3)C4)[se]2)[se]1 | 6.52 | 5.30 | < 4.89 | 60 | –
25 | Nc1nnc(CCSCCc2nnc(NC(=O)C34CC5CC(CC(C5)C3)C4)[se]2)[se]1 | 5.10 | < 4.89 | < 4.89 | 0 | –
